# Test results taken from ChEMBL document CHEMBL3085747, “Synthesis and biological evaluation of substituted 1,2,3-benzotriazines and pyrido[3,2-d]-1,2,3-triazines as inhibitors of vascular endothelial growth factor receptor-2” (2013).
# Assays:
# [1] = Growth inhibition of HMVEC after 4 days by MTT assay; type: functional; conditions: Homo sapiens, 96 h
# Procedure, shortened: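 Human microvascular endothelial cells were grown in DMEM with 4 mM L-glutamine, 4.50 g/L glucose and 10% heat-inactivated FBS. Cells were seeded at 2 × 10³/well for 24 h, then exposed to a range of compound concentrations for 4 days at 37 °C. MTT (2 mg/mL) was added, cells were dissolved in DMSO, and A570 was read. Growth inhibition is relative to untreated cells. GI50 is the mean of three independent experiments.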
# [2] = Ratio of PTK787 GI50 to compound GI50 for HMVEC after 4 days by MTT assay; type: functional, Homo sapiens
Structure (SMILES),GI50 [1] [µM],RatioGI50 [2]
COc1cc2c(Nc3ccc(C(F)(F)F)cc3)nnnc2cc1OCCCCl,44.4,–
CCOc1cc2nnnc(Nc3ccc(F)c(C(F)(F)F)c3)c2cc1OC,31.7,–
CCOc1cc2nnnc(Nc3ccc(C(F)(F)F)cc3)c2cc1OC,> 80,–
CCOc1cc2nnnc(Nc3ccccc3F)c2cc1OC,> 80,–
CCCCCOc1cc2nnnc(Nc3cc(F)cc(F)c3)c2cc1OC,27.9,–
FC(F)(F)Oc1cccc(Nc2nnnc3ccc(Cl)nc23)c1,4.28,–
CCCCOc1cc2nnnc(Nc3ccc(Cl)c(Cl)c3)c2cc1OC,15.5,–
Fc1ccccc1Nc1nnnc2ccc(Cl)nc12,10.8,–
FC(F)(F)c1cccc(Nc2nnnc3ccc(Cl)nc23)c1,5.25,–
Clc1ccc2nnnc(Nc3cccc(Br)c3)c2n1,7.24,–
CCCCOc1cc2nnnc(Nc3cccc(Br)c3)c2cc1OC,16.8,–
CCCCOc1cc2nnnc(Nc3ccccc3F)c2cc1OC,> 80,–
FC(F)(F)c1ccc(Nc2nnnc3ccc(Cl)nc23)cc1,8.06,–
COc1cc2c(Nc3ccc(C)cc3)nnnc2cc1OCCCCl,17.1,–
CCCCCOc1cc2nnnc(Nc3ccc(Br)c(F)c3)c2cc1OC,> 80,–
Fc1ccc(Nc2nnnc3ccc(Cl)nc23)cc1C(F)(F)F,10.8,–
FC(F)(F)Oc1ccc(Nc2nnnc3ccc(Cl)nc23)cc1,11.5,–
Clc1ccc(Nc2nnc(Cc3ccncc3)c3ccccc23)cc1,38.1,–
CCCCCOc1cc2nnnc(Nc3ccc(F)cc3)c2cc1OC,> 80,–

Structure (SMILES),GI50 [1] [µM],RatioGI50 [2]
CCCCCOc1cc2nnnc(Nc3ccc(Cl)cc3)c2cc1OC,25.3,–
CCCCOc1cc2nnnc(Nc3ccc(C(F)(F)F)cc3)c2cc1OC,> 80,–
CCOc1cc2nnnc(Nc3cccc(OC(F)(F)F)c3)c2cc1OC,23.3,–
Clc1cc(Cl)cc(Nc2nnnc3ccc(Cl)nc23)c1,7.93,–
CCCCCOc1cc2nnnc(Nc3ccc(OC(F)(F)F)cc3)c2cc1OC,38,–
CCCCOc1cc2nnnc(Nc3ccc(F)c(C(F)(F)F)c3)c2cc1OC,16.1,–
CCCCOc1cc2nnnc(Nc3ccc(Br)c(F)c3)c2cc1OC,> 80,–
Fc1cc(Nc2nnnc3ccc(Cl)nc23)ccc1Br,9.56,–
CCOc1cc2nnnc(Nc3ccc(OC(F)(F)F)cc3)c2cc1OC,> 80,–
CCOc1cc2nnnc(Nc3cccc(Br)c3)c2cc1OC,39.8,–
CCCCOc1cc2nnnc(Nc3ccc(F)cc3)c2cc1OC,> 80,–
CCOc1cc2nnnc(Nc3ccc(Br)c(F)c3)c2cc1OC,73.3,–
COc1cc2c(Nc3ccc(F)c(Cl)c3)nnnc2cc1OCCCCl,7.98,4
CCCCOc1cc2nnnc(Nc3ccc(C)cc3)c2cc1OC,> 80,–
CCOc1cc2nnnc(Nc3cccc(Cl)c3)c2cc1OC,60,–
Clc1ccc(Nc2nnnc3ccc(Cl)nc23)cc1,10.5,–
CCCCOc1cc2nnnc(Nc3ccc(OC(F)(F)F)cc3)c2cc1OC,30,–
CCCCCOc1cc2nnnc(Nc3cccc(OC(F)(F)F)c3)c2cc1OC,42.6,–
CCOc1cc2nnnc(Nc3cccc(C(F)(F)F)c3)c2cc1OC,> 80,–
